# Measured values taken from the RNAGym collection of RNA variant scans (doi:10.1002/anie.201605470).
# B1: Osa-1-4 twister ribozyme (parent)
# chain: CCGCCUAACACUGCCAAUGCCGGUCCCAAGCCCGGAUAAAAGUGGAGGGGGCGG
# Variants of: B1
# Assay: self-cleavage, relative activity (ratio to wild type); higher = more cleavage; co-transcriptional
# Outline: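 The 48 positions downstream of the cleavage site in a 54-nucleotide Oryza sativa twister ribozyme template were synthesised at 97 % wild-type base and 1 % of each other base. The template was transcribed in vitro at 37 °C for 2 h, with self-cleavage allowed during transcription. Reads with or without upstream sequence after deep sequencing marked cleavage status, and relative activity is fraction cleaved normalised to wild type.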
row,Variant,self-cleavage
1,C52G G30C,0.07
2,C52G G30U,0.05
3,G53A,0.93
4,C52A U12G,0.18
5,C52A U12C,0.48
6,C52A U12A,0.71
7,G51U G53C,0.05
8,G51U G53A,0.19
9,G51U G53U,0.12
10,G50C U24A,0.08
11,G50C U24C,0.11
12,G50C U24G,0.02
13,C52G U24G,0.06
14,C52G U24C,0.22
15,C52G U24A,0.23
16,C52G G44U,0.9
17,C52G G44A,0.98
18,C52G G44C,0.9
19,C52G G13A,0.12
20,C52G G13C,0.07
21,C52G G13U,0.06

row,Variant,self-cleavage
1,C52U G34C,0.65
2,C52U G34U,0.85
3,C52U G34A,0.93
4,C52A C9A,0.55
5,C52A C9U,0.82
6,C52A C9G,0.8
7,C52A G50C,0.14
8,C52A G50U,0.25
9,C52A G50A,0.69
10,G50U G51A,0.66
11,G50U G51C,0.11
12,G50U G51U,0.57
13,C52G C9U,0.85
14,C52G C9A,0.57
15,C52G C9G,0.86
16,C52A G34C,0.21
17,C52A G34U,0.39
18,C52A G34A,0.65
19,G53A G54U,0.79
20,G53A G54A,0.62
21,G53A G54C,0.66

row,Variant,self-cleavage
1,C52A U24G,0.04
2,C52A U24A,0.14
3,C52A U24C,0.18
4,C52G U43C,0.55
5,C52G U43A,0.9
6,C52G U43G,0.65
7,C52G U12G,0.32
8,C52G U12C,0.58
9,C52G U12A,0.85
10,C52G G19U,0.27
11,C52G G19C,0.14
12,C52G G19A,0.55
13,C52A U37G,1.06
14,C52A U37A,0.9
15,C52A U37C,1.02
16,G50U G53U,0.37
17,G50U G53A,0.61
18,G50U G53C,0.09
19,G50A U43A,0.38
20,G50A U43G,0.15
21,G50A U43C,0.35

row,Variant,self-cleavage
1,C52G G22U,0.35
2,C52G G22A,0.75
3,C52G G22C,0.09
4,C52A G23A,0.17
5,C52A G23C,0.06
6,C52A G23U,0.09
7,G51A G53C,0.06
8,G51A G53A,0.64
9,G51A G53U,0.17
10,C52U G49U,0.15
11,C52U G49A,0.21
12,C52U G49C,0.07
13,G51U U43A,0.13
14,G51U U43G,0.08
15,G51U U43C,0.11
16,C52U C9G,0.95
17,C52U C9A,0.62
18,C52U C9U,0.87
19,C52G G23U,0.14
20,C52G G23A,0.28
